Test [1] is described as follows: Antiproliferative activity against human HCT116 cells after 72 hrs by MTT assay. It is filed as functional, cell-based. The following applies: HCT-116, 72 h. The procedure, abridged:
(§1)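 MTT: cells seeded at 1500–4000 per well, grown 24 h, then given serial dilutions (1% DMSO final) for 72 h at 37 °C. MTT was added for 4 h, formazan dissolved in DMSO and absorbance read at 490 nm. Three separate experiments in triplicate; IC50 is the concentration giving 50% cell death versus control.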

In another test the test system is MCF7. The test can be described thus: Antiproliferative activity against human MCF7 cells after 72 hrs by MTT assay. The test is classed as functional, cell-based. The following applies: MCF7, 72 h. In a few lines:
as §1
A general note: Tetrazolium assays rely on reduction of a dye to a coloured formazan, in cell work by metabolically active cells.

The nature of test [2]: Antiproliferative activity against human U87MG cells after 72 hrs by MTT assay. It is filed as functional, cell-based, U-87MG ATCC. The conditions noted are these: U-87 MG. In a few lines: as §1
The subject of the next test is A549. The test is described as follows: Antiproliferative activity against human A549 cells after 72 hrs by MTT assay. The test is classed as functional, cell-based. The following applies: A549, 72 h. The procedure, abridged: as §1
In test [3] the target is PI3-kinase p110-alpha/p85-alpha (Homo sapiens, UniProt P42336). The test can be described thus: Inhibition of p110alpha/p85alpha (unknown origin) using L-alpha-phosphatidylinositol incubated for 40 mins by ADP depletion detection based luciferase assay. It is filed as protein-complex assay.
Sequence of PI3-kinase p110-alpha/p85-alpha (P27986 whole entry): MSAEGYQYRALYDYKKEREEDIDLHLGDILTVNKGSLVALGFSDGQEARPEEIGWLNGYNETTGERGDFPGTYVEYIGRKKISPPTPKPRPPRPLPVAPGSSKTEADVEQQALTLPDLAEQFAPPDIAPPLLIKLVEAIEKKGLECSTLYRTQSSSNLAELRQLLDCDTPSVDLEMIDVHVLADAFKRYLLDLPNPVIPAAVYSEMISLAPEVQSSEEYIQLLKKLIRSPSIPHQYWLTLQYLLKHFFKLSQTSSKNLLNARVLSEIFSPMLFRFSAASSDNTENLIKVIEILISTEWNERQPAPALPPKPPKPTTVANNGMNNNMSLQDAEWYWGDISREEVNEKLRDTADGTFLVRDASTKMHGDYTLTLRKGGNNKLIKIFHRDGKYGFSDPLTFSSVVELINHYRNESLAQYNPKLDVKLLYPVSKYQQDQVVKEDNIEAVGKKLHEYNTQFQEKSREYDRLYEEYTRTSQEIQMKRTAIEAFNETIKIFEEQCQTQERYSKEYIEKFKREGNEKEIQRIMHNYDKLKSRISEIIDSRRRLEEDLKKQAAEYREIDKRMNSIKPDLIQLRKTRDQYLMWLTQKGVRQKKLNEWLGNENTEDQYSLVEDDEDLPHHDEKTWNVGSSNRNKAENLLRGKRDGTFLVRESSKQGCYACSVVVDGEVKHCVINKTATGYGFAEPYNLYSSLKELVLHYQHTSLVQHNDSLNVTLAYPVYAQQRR
Sequence of PI3-kinase p110-alpha/p85-alpha (P42336 whole entry): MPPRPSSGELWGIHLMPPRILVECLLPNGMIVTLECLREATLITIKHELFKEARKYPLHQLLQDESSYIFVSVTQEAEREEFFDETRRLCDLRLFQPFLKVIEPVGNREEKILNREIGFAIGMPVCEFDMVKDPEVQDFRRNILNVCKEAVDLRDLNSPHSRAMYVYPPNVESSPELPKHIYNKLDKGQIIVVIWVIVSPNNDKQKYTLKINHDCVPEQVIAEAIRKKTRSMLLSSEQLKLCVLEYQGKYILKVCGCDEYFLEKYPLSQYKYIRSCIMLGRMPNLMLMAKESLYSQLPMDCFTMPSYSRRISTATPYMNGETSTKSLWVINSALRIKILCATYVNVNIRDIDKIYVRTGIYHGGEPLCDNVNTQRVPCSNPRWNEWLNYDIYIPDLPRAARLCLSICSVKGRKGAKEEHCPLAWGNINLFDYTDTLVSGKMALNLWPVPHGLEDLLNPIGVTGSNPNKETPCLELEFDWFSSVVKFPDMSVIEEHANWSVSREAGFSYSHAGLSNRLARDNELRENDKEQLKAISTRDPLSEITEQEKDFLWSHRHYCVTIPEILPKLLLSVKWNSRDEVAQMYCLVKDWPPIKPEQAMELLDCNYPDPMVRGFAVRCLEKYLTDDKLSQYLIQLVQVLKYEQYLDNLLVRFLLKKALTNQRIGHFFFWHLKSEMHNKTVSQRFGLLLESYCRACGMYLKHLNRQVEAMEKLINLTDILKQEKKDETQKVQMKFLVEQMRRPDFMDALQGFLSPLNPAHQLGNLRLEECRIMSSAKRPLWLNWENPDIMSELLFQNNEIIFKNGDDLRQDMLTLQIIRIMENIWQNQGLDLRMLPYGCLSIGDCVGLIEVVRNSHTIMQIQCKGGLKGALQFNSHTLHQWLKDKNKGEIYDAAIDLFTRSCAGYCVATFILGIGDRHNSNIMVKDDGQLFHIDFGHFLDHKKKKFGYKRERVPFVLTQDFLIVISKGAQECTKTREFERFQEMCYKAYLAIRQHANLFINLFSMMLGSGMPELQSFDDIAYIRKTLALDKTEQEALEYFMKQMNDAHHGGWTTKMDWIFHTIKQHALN
Another test has as its target PI3K p110 beta/p85 alpha (Homo sapiens, UniProt P42338). The test can be described thus: Inhibition of p110beta/p85alpha (unknown origin) using L-alpha-phosphatidylinositol incubated for 40 mins by ADP depletion detection based luciferase assay. It is filed as protein-complex assay.
The target in test [4] is PI3-kinase subunit gamma/Phosphoinositide 3-kinase regulatory subunit 5 (Homo sapiens, UniProt P48736). The test can be described thus: Inhibition of p110gamma/PIK3R5 (unknown origin) using L-alpha-phosphatidylinositol incubated for 40 mins by ADP depletion detection based luciferase assay. The test is classed as protein-complex assay.
Sequence of PI3-kinase subunit gamma/Phosphoinositide 3-kinase regulatory subunit 5 (P48736 whole entry): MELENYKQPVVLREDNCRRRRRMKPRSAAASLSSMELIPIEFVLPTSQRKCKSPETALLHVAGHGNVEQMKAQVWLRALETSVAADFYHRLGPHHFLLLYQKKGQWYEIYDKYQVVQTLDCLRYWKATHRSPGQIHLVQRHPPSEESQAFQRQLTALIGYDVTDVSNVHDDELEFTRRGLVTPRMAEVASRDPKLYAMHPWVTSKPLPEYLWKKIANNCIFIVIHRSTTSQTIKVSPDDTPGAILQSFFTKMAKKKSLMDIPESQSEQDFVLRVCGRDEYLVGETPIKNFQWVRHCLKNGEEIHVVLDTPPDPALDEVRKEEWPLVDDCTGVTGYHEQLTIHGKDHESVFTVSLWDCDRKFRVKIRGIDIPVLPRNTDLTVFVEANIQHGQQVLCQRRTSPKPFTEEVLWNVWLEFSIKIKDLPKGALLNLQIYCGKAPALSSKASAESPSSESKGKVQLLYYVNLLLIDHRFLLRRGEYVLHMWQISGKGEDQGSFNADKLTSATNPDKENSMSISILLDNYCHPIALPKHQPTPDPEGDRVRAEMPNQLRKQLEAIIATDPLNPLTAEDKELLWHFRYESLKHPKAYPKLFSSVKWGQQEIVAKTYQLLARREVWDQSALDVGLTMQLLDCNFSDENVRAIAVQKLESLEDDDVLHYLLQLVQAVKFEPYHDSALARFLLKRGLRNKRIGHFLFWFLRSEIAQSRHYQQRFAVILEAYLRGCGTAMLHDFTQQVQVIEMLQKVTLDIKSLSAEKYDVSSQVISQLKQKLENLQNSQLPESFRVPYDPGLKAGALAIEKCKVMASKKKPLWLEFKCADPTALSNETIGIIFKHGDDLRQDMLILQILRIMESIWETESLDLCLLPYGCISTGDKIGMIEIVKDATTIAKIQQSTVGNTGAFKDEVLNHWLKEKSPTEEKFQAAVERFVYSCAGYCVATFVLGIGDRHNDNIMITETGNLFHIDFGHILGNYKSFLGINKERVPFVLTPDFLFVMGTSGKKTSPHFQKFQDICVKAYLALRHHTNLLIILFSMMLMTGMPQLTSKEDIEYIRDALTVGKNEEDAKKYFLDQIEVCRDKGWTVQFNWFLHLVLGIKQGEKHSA
Sequence of PI3-kinase subunit gamma/Phosphoinositide 3-kinase regulatory subunit 5 (Q8WYR1 whole entry, further chain): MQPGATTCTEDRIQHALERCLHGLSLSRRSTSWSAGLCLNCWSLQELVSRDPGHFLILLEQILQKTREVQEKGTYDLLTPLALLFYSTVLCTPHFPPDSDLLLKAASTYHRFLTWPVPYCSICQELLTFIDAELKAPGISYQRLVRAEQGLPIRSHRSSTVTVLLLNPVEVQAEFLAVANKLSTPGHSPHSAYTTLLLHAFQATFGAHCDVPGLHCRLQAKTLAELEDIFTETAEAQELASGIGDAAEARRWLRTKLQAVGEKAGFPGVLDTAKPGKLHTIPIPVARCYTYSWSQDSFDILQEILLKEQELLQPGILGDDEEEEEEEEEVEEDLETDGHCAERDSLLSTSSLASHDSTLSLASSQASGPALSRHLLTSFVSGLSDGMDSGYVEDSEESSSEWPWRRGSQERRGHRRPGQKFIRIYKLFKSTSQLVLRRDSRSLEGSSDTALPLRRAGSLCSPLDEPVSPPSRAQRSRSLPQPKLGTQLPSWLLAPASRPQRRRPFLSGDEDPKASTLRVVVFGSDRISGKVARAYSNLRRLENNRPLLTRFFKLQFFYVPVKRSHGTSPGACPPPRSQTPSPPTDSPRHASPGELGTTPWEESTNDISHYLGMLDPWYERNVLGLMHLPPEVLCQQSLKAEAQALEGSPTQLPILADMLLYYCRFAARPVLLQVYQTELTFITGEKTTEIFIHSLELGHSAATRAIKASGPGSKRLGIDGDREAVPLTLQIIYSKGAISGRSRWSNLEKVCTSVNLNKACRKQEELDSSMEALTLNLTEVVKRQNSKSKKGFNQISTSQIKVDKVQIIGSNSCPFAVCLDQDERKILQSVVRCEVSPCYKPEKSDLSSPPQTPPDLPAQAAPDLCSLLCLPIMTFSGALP
Test [5] deals with PI3-kinase p110-delta/p85-alpha (Homo sapiens, UniProt O00329). The test can be described thus: Inhibition of p110delta/p85alpha (unknown origin) using L-alpha-phosphatidylinositol incubated for 40 mins by ADP depletion detection based luciferase assay. The test is classed as protein-complex assay.
Sequence of PI3-kinase p110-delta/p85-alpha (P27986 whole entry): as the sequence (P27986 whole entry) above
Sequence of PI3-kinase p110-delta/p85-alpha (O00329 whole entry): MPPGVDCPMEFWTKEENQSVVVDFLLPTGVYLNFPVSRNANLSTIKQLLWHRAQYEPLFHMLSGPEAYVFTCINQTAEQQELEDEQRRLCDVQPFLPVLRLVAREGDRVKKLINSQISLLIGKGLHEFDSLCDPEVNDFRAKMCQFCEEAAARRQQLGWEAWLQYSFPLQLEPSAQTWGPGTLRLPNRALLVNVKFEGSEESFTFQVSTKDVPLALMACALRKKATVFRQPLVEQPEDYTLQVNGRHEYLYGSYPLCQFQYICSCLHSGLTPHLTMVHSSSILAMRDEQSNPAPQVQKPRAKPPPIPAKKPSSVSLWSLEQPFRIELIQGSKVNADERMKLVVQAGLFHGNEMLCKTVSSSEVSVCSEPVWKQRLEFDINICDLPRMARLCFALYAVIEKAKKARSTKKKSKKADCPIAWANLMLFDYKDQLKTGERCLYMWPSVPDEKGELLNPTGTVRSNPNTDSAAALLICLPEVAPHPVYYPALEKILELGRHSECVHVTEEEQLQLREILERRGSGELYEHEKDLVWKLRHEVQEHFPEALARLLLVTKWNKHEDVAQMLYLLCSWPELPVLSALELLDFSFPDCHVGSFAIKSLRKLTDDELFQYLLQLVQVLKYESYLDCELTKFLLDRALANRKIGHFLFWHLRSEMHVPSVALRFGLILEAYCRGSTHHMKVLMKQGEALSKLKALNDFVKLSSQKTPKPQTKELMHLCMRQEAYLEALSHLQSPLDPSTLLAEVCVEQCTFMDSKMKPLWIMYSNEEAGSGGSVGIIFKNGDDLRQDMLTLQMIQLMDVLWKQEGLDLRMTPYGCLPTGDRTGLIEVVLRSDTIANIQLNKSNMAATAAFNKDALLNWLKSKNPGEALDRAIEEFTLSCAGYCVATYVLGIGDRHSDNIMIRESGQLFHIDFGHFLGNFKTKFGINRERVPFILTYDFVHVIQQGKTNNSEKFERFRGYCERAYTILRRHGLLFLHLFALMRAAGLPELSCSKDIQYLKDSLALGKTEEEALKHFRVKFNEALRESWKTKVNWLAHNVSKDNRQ
Test [6] can be described thus: Inhibition of PI3K-mediated PI3K/Akt/mTOR pathway in human HCT116 cells assessed as reduction in Akt Ser473 phosphorylation at 10 uM incubated for 1 hr by Western blot method. It is filed as cell-based. The conditions noted are these: HCT-116. In a few lines:
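HCT-116 cells were seeded at 5 × 10⁵ per well and grown 16 h at 37 °C, then exposed to 10 µM for 1 h; vehicle control was 0.5% DMSO. Lysates were normalised by BCA, run on 10% SDS-PAGE, transferred to nitrocellulose and probed for AKT and p-Ser473 AKT, with β-actin as loading control. Detection was by chemiluminescence; bands were quantified densitometrically.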
A general note: In western blotting, separated proteins are transferred to a membrane and probed.

Calls of active or inactive are those of the source. No cut-off for these calls is given here.

Regarding `COc1cc(C(N)=O)cc(-c2nc(N3CCOCC3)c3cc(OC)c(OCC(=O)N4CCOCC4)cc3n2)c1`, the IC50 (usually the midpoint of a concentration-inhibition curve) turned out to be 6.48 µM in test [1] and 24.4 µM in the test on MCF7.

Regarding `COc1cc2nc(-c3ccc(OCc4ccccc4)c(C(N)=O)c3)nc(N3CCOCC3)c2cc1OC`, the figures for the IC50 (in test [1]; in the test on MCF7) were 5.03 µM and 7.9 µM, respectively.

Take `COc1cc2nc(-c3cccc(NC(C)=O)c3)nc(N3CCOCC3)c2cc1OC`: the IC50 in test [1] is 1.42 µM; in the test on MCF7, 3.49 µM.

Consider `COc1cc2nc(-c3cc(C(N)=O)cc(C(F)(F)F)c3)nc(N3CCOCC3)c2cc1OC`, for which the IC50 is 0.71 µM in test [1], 2.03 µM in the test with MCF7, 1.19 µM in [2] and 4.75 µM in the test on A549.

Take `COc1cc2nc(-c3cc(OCc4ccccc4)cc(C(N)=O)c3)nc(N3CCOCC3)c2cc1OC`: the half-inhibitory concentration (IC50) in test [1] came to 3.83 µM; in the test on MCF7, 6.93 µM.

Regarding `COCCOc1cc2nc(-c3cc(OC)cc(C(N)=O)c3)nc(N3CCOCC3)c2cc1OCCOC`, the IC50 in test [1] was found to be 9.04 µM; with MCF7 it was 7.52 µM.

As for `COc1cc2nc(-c3ccc(OC)c(C(N)=O)c3)nc(N3CCOCC3)c2cc1OC`, the half-maximal inhibitory concentration (IC50) in test [1] came to 0.47 µM; in the test with MCF7 it was 1.22 µM; in test [2] it was 1.9 µM; in the test with A549, 9.63 µM.

In the case of `COc1cc(C(N)=O)cc(-c2nc(N3CCOCC3)c3cc(OC)c(OC)cc3n2)c1`, the IC50 in test [1] came out at 0.45 µM; with MCF7, 1.75 µM; in test [2], 1.01 µM; with A549 it was 9.22 µM.

In the case of `COCCOc1cc2c(N3CCOCC3)nc(-c3cc(OC)cc(C(N)=O)c3)nc2cc1OC`, the IC50 in [1] worked out at 0.89 µM; with MCF7 it was 5.19 µM.

For `COc1cc(C(N)=O)cc(-c2nc(N3CCOCC3)c3cc(OC)c(OCC(=O)N4CCN(C)CC4)cc3n2)c1`, the IC50 in test [1] was 9.44 µM; with MCF7, 18.7 µM.

As to `COc1cc2nc(-c3cccc(C(N)=O)c3)nc(N3CCOCC3)c2cc1OC`, the IC50 in [1] came out at 0.9 µM; in the test with MCF7, 2.14 µM; in test [2], 1.57 µM; with A549, 26.1 µM.

`COc1cc(C(N)=O)cc(-c2nc(N3CCOCC3)c3cc(OC)c(OCCN4CCCC4)cc3n2)c1`: the IC50 stood at 0.81 µM in test [1], 1.01 µM in the test on MCF7, 2.45 µM in [2] and 9.37 µM in the test with A549.

In the case of `COc1cc2nc(-c3ccc(O)c(C(N)=O)c3)nc(N3CCOCC3)c2cc1OC`, the IC50 was found to be 2.77 µM in [1] and 7.42 µM with MCF7.

Turning to `COc1cc(C(N)=O)cc(-c2nc(N3CCOCC3)c3cc(OC)c(OCc4ccccc4)cc3n2)c1`, the results for the IC50 (in [1]; in the test on MCF7) were 6.45 µM and 10.3 µM, respectively.

Regarding `COc1cc2nc(-c3cccc(C(=O)O)c3)nc(N3CCOCC3)c2cc1OC`, the values for the 50% inhibitory concentration (IC50) (in test [1]; in the test on MCF7) were 12.5 µM and more than 20 µM, respectively.

Turning to `CNC(=O)c1cccc(-c2nc(N3CCOCC3)c3cc(OC)c(OC)cc3n2)c1`, the figures for the IC50 (in test [1]; with MCF7) were 2.52 µM and 6.2 µM, respectively.

Regarding `COCCOc1cc2nc(-c3cc(OC)cc(C(N)=O)c3)nc(N3CCOCC3)c2cc1OC`, the IC50 in test [1] is 2.7 µM; in the test on MCF7, more than 20 µM.

As to `COc1cc2nc(-c3ccc(NC(C)=O)cc3)nc(N3CCOCC3)c2cc1OC`, the values for the IC50 (in test [1]; in the test with MCF7) were 1.09 µM and 3.61 µM, respectively.

With `COc1cc2nc(-c3cccc(C(=O)N(C)C)c3)nc(N3CCOCC3)c2cc1OC`, the values for the half-maximal inhibitory concentration (IC50) (in test [1]; in the test on MCF7) were 4.73 µM and 5.01 µM, respectively.

On to `COc1cc2nc(-c3cc(O)cc(C(N)=O)c3)nc(N3CCOCC3)c2cc1OC`, for which the IC50 in [3] amounted to 0.053 µM; on PI3K p110 beta/p85 alpha it was 0.454 µM; in [4] it was 0.394 µM; in test [5], 0.26 µM; in test [1], 0.88 µM; with MCF7, 2.64 µM. Moreover, the IC50 in test [2] turned out to be 1.84 µM; with A549, 17.2 µM.

On to `COc1cc(C(N)=O)cc(-c2nc(N3CCOCC3)c3cc(OC)c(OCCN4CCCCC4)cc3n2)c1`, for which the results for the IC50 (in test [1]; with MCF7) were 1.28 µM and 6.38 µM, respectively.

As for `COc1cc(C(N)=O)cc(-c2nc(N3CCOCC3)c3cc(OC)c(OCC4CCOCC4)cc3n2)c1`, the concentration for half-maximal inhibition (IC50) in test [1] was 3.14 µM; with MCF7 it was 8.52 µM.

In the case of `CNC(=O)COc1cc2nc(-c3cc(OC)cc(C(N)=O)c3)nc(N3CCOCC3)c2cc1OC`, the IC50 worked out at 21.7 µM in [1] and 14.9 µM in the test with MCF7.

Regarding `COC(=O)c1cccc(-c2nc(N3CCOCC3)c3cc(OC)c(OC)cc3n2)c1`, the IC50 stood at 1.07 µM in test [1] and 3.44 µM in the test on MCF7.

As to `COc1cc(C(N)=O)cc(-c2nc(N3CCOCC3)c3cc(OC)c(OCCN4CCOCC4)cc3n2)c1`, the values for the IC50 (in test [1]; in the test with MCF7) were 4.72 µM and 5.66 µM, respectively.

On to `COc1cc2nc(-c3cnc(N)nc3)nc(N3CCOCC3)c2cc1OC`, for which the IC50 in [1] amounted to 0.42 µM; in the test on MCF7, 1.38 µM; in [2], 5 µM; in the test on A549, 3.21 µM.

Take `COc1cc2nc(-c3ccc(Cl)c(C(N)=O)c3)nc(N3CCOCC3)c2cc1OC`: the results for the IC50 (in [1]; in the test with MCF7) were 2.97 µM and 4.24 µM, respectively.

On to `COc1cc2nc(-c3ccc(C(N)=O)cc3)nc(N3CCOCC3)c2cc1OC`, for which the IC50 in test [1] turned out to be 1.25 µM; with MCF7, 4.6 µM.

For the compound `CS(=O)(=O)N1CCN(Cc2cc3nc(-c4cccc5[nH]ncc45)nc(N4CCOCC4)c3s2)CC1` [PICTILISIB], in test [6], the inhibition entry was “Active”. Further, the IC50 in [1] worked out at 0.37 µM; in the test with MCF7, 1.09 µM; in [2], 1.24 µM; in the test on A549, 2.28 µM.

(Values after ChEMBL document CHEMBL3414491, “Synthesis and antitumor activities evaluation of m-(4-morpholinoquinazolin-2-yl)benzamides in vitro and in vivo” (Eur J Med Chem, 2015).)
